16 compounds from ChEMBL document CHEMBL1131328 (J Med Chem, 1998) can be followed below.

Bounds are passed on as bounds.

Assay [1] has as its system Rattus norvegicus. In words: Minimally effective dose(MED) (mg/kg body weight) at which a significant increase in EPO activity was observed in rats. The class given is functional. Conditions: read-out: MED; call rule not given here. Put shortly:
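Uterine eosinophil peroxidase (EPO) activity was measured in the 4-day ovariectomized rat assay. […] Activity at the MED is given as Vmax ± standard error.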

Assay [2] concerns Rattus norvegicus. In words: Percent decrease in serum cholesterol relative to OVX controls, at 1.0 mg/Kg compound dose. The class given is functional. In short, it runs like this: (§1)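 Ovariectomized rats were dosed daily for 4 days, and serum cholesterol was measured. Values are mean percent decrease relative to OVX controls ± SEM, n ≥ 5 per group, with significance at p ≤ 0.05. ED50 is the dose reducing serum cholesterol by 50% relative to OVX controls.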

In assay [3] the test system is Rattus norvegicus. The experiment in a line: Percent decrease in serum cholesterol relative to OVX controls, at 0.01 mg/Kg compound dose. The class given is functional. Put shortly:
as §1

Assay [4] is filed under the species Rattus norvegicus. In words: Dose required to reduce serum cholesterol by 50% relative to ovariectomized (OVX) controls. The class given is functional. In short, it runs like this: as §1
Assay [5] has as its target T1, Estrogen receptor (Rattus norvegicus) (UniProt P06211+Q62986).
Assay [6] relates to MCF7. In words: Inhibition of estrogen-stimulated MCF-7 cell proliferation. The format is functional, cell-based. Conditions: Homo sapiens. In short, it runs like this:
(§2)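 MCF-7 breast tumor cells were stimulated to proliferate with 10⁻¹¹ M 17β-estradiol, with test compound added to measure inhibition of that proliferation. IC50 was derived from the inhibition.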

The target in assay [7] is T1, Estrogen receptor (Rattus norvegicus). The experiment in a line: Minimally effective dose(MED) (mg/kg body weight) at which a statistically significant (p<= 0.05) increase in uterine weight/body weight was observed. The class given is functional, organism-based. Put shortly: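 A 4-day ovariectomized rat assay with daily dosing. Uterine weight/body weight was compared with OVX controls. The MED is the lowest dose (mg/kg) giving a significant increase (p ≤ 0.05). Activity at the MED is given as percent increase over OVX controls ± standard error.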

Assay [8] has as its system MCF7. In words: Inhibition of estrogen-stimulated MCF-7 cell proliferation; not active. The format is functional, cell-based, Homo sapiens. Put shortly:
as §2

As a reminder, the ED50 is the midpoint of the dose-response relation. The low end stands for greater potency, the high end for weaker potency. One may read the IC50 as the concentration that inhibits the measured activity by half. The low end stands for greater potency, the high end for weaker potency.

With `Oc1ccc2c3c(sc2c1)-c1ccccc1OC3c1ccc(OCCN2CCCCC2)cc1` (configuration not stated), the minimal effective dose in the assay with Rattus norvegicus [1] is above 10 mg/kg. In addition, the Decrease with Rattus norvegicus [2] was 51.5%; in the assay with Rattus norvegicus [3], 25.4%. In the assay listed under Rattus norvegicus [4], this compound gave an ED50 of 1 mg/kg. Also, the MED in assay [5] is above 10 mg/kg. Moreover, in the assay on MCF7 [6], the IC50 is 6 nM.

As for `Oc1ccc2c(c1)OC(c1ccc(OCCN3CCOCC3)cc1)c1c-2sc2cc(O)ccc12` (configuration not stated), in the assay with Rattus norvegicus [1], the minimal effective dose stood at 1 mg/kg. Besides, the Decrease in the assay with Rattus norvegicus [2] is 14.3%; in the assay with Rattus norvegicus [3] it was -48.7%. The ED50 in the assay filed under Rattus norvegicus [4] was above 10 mg/kg. In assay [5], this compound had an MED of 1 mg/kg. Besides, in the assay on MCF7 [6], the IC50 is 6 nM.

In the case of `Oc1ccc2c(c1)OC(c1ccc(OCCN3CCCCC3)cc1)c1c-2oc2cc(O)ccc12` (configuration not stated), the minimal effective dose in the assay on Rattus norvegicus [1] was above 10 mg/kg. Moreover, the Decrease in the assay on Rattus norvegicus [3] is recorded as 17.4%. The compound also yielded an ED50 in the assay filed under Rattus norvegicus [4] above 10 mg/kg. Further, in assay [5], the MED is above 10 mg/kg. Half-maximal inhibition in the assay with MCF7 [6] (IC50) was put at 0.7 nM.

As for `O=C(c1ccc(OCCN2CCCCC2)cc1)c1c(-c2ccc(O)cc2)sc2cc(O)ccc12` [RALOXIFENE], the minimal effective dose with Rattus norvegicus [1] is above 10 mg/kg. In addition, in the assay on Rattus norvegicus [3], the Decrease came out at 44.9%. Further, the ED50 in the assay listed under Rattus norvegicus [4] stood at […]. This compound also gave a half-maximal inhibitory concentration (IC50) in the assay with MCF7 [6] of […].

As for `Oc1ccc2c(c1)OC(c1ccc(OCCN3CCCC3)cc1)c1c-2sc2cc(O)ccc12` (configuration not stated), in the assay on Rattus norvegicus [1], the minimal effective dose is above 1 mg/kg. Besides, the Decrease was determined as 68% in the assay on Rattus norvegicus [2] and 38.5% in the assay on Rattus norvegicus [3]. In the assay filed under Rattus norvegicus [4], this compound displayed an ED50 of 0.2 mg/kg. The same compound came in with an MED in assay [5] of 0.1 mg/kg. For the same compound, the IC50 in the assay with MCF7 [6] came to 0.6 nM.

`Oc1ccc2c(c1)OC(c1ccc(OCCN3CCCCC3)cc1)c1c-2sc2cc(O)ccc12` (configuration not stated): in the assay on Rattus norvegicus [1], the minimal effective dose was above 10 mg/kg. Moreover, the Decrease with Rattus norvegicus [2] came to 47.6%; with Rattus norvegicus [3], 62.2%. The same compound had an ED50 in the assay filed under Rattus norvegicus [4] of 0.15 mg/kg. In assay [5], this compound displayed an MED above 10 mg/kg. In the assay on MCF7 [6], this compound yielded a half-inhibitory concentration (IC50) of 0.2 nM.

Turning to `CC/C(=C(\c1ccccc1)c1ccc(OCCN(C)C)cc1)c1ccccc1` [TAMOXIFEN], the minimal effective dose in the assay with Rattus norvegicus [1] stood at 0.1 mg/kg. In addition, the Decrease is listed as 71.1% in the assay on Rattus norvegicus [2] and 39.2% with Rattus norvegicus [3]. Also, the ED50 in the assay listed under Rattus norvegicus [4] amounted to 0.2 mg/kg.

Take `O=C1CCCN1CCOc1ccc(C2Oc3cc(O)ccc3-c3sc4cc(O)ccc4c32)cc1` (configuration not stated): in the assay with Rattus norvegicus [1], the minimal effective dose was above 3 mg/kg. Besides, the values for the Decrease in the assay with Rattus norvegicus [2] and in the assay on Rattus norvegicus [3] were 4.4% and -15.2%, respectively. This compound had an MED in assay [5] of 3 mg/kg. The compound further registered an IC50 in the assay with MCF7 [6] of 9 nM.

In the assay with MCF7 [6], `CC/C(=C(\c1ccc(O)cc1)c1ccc(OCCN(C)C)cc1)c1ccccc1` registered an IC50 of […].

As for `Oc1ccc2c(c1)OC(c1ccc(OCCN3CCCCC3)cc1)c1c-2ccc2cc(O)ccc12` (configuration not stated), the minimal effective dose in the assay on Rattus norvegicus [1] was above 10 mg/kg. The Decrease in the assay with Rattus norvegicus [2] worked out at 65.7%; with Rattus norvegicus [3], 57.2%. In the assay filed under Rattus norvegicus [4], this compound yielded an ED50 of 0.02 mg/kg. Also, the MED in assay [7] was above 10 mg/kg. This compound returned an IC50 in the assay on MCF7 [6] of 0.4 nM.

On to `CCN(CC)CCOc1ccc(C2Oc3cc(O)ccc3-c3sc4cc(O)ccc4c32)cc1` (configuration not stated), for which the minimal effective dose in the assay on Rattus norvegicus [1] was determined as 0.1 mg/kg. For the same compound, the figures for the Decrease with Rattus norvegicus [2] and with Rattus norvegicus [3] were 38.7% and 20.6%, respectively. In addition, the 50% effective dose (ED50) in the assay listed under Rattus norvegicus [4] was above 10 mg/kg. Besides, the MED in assay [5] came to 0.1 mg/kg. The same compound had an IC50 in the assay on MCF7 [6] of 8 nM.

As to `CN(C)CCOc1ccc(C2Oc3cc(O)ccc3-c3sc4cc(O)ccc4c32)cc1` (configuration not stated), the minimal effective dose with Rattus norvegicus [1] turned out to be 0.1 mg/kg. In addition, the Decrease in the assay on Rattus norvegicus [2] was 54.7%; in the assay on Rattus norvegicus [3] it was 40.1%. In the assay listed under Rattus norvegicus [4], the ED50 is 0.5 mg/kg. In addition, the MED in assay [5] is 0.1 mg/kg. The IC50 with MCF7 [6] was determined as 2 nM.

Consider `C#C[C@]1(O)CC[C@H]2[C@@H]3CCc4cc(O)ccc4[C@H]3CC[C@@]21C` [ETHINYL ESTRADIOL], for which, in the assay with Rattus norvegicus [1], the minimal effective dose amounted to 0.1 mg/kg. Also, in the assay on Rattus norvegicus [3], the Decrease stood at 57.1%. Further, it took a dose of 0.005 mg/kg to reach the 50% effect level in the assay filed under Rattus norvegicus [4] (ED50). For the same compound, the IC50 result with MCF7 [8] is listed as “Not Active”.

Turning to `c1ccc2c(c1)OC(c1ccc(OCCN3CCCCC3)cc1)c1c-2sc2ccccc12` (configuration not stated), in the assay on Rattus norvegicus [1], the minimal effective dose was above 10 mg/kg. The Decrease with Rattus norvegicus [3] amounted to 39.8%. Further, the 50% effective dose (ED50) in the assay filed under Rattus norvegicus [4] turned out to be 0.7 mg/kg. In assay [5], this compound registered an MED of 0.1 mg/kg. In the assay with MCF7 [6], this compound showed an IC50 of 80 nM.

In the assay with MCF7 [6], `COc1ccc2c(c1)OC(c1ccc(OCCN3CCCCC3)cc1)c1c-2sc2cc(OC)ccc12` (configuration not stated) gave an IC50 of 100 nM.

On to `Oc1ccc2c(c1)OC(c1ccc(OCCN3CCCCC3)cc1)c1c-2sc2ccccc12` (configuration not stated), for which the minimal effective dose in the assay on Rattus norvegicus [1] is above 10 mg/kg. The Decrease in the assay with Rattus norvegicus [2] is 53.7%; with Rattus norvegicus [3], 46.5%. Moreover, in the assay listed under Rattus norvegicus [4], the 50% effect level (ED50) was put at a dose of 0.5 mg/kg. In assay [5], this compound displayed an MED above 10 mg/kg. In the assay with MCF7 [6], this compound came in with an IC50 of 20 nM.
